# Measurements published in ChEMBL document CHEMBL1275420, “Transfer of embB codon 306 mutations into clinical Mycobacterium tuberculosis strains alters susceptibility to ethambutol, isoniazid, and rifampin” (2008).
# Active and inactive are the calls of the source. No cut-off for these calls is given here.
# Experiments:
# [1] = test system: Mycobacterium tuberculosis; assay: Antimycobacterial activity against ethambutol-susceptible and rifampin-resistant Mycobacterium tuberculosis isolate NJT30167 expressing embB codon 306 ATG assessed as bacterial growth rate at sub MIC compound concentration by radiometric Bactec 460TB method; type: functional, organism-based
# Procedure, shortened: (§1)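 Sub-MIC growth curves in Bactec 12B vials with isoniazid (strain 210 vs NJT210CTG also rifampin) at several sub-MIC levels. The daily growth index was followed. No-drug controls were inoculated at 1:100 dilution. Values are means and standard deviations of three independent experiments.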
# [2] = test system: Mycobacterium tuberculosis; assay: Antimycobacterial activity against Mycobacterium tuberculosis isolate NJT210 expressing embB codon 306 CTG mutant assessed as bacterial growth rate at 0.03 ug/ml by radiometric Bactec 460TB method; type: functional, organism-based; procedure, shortened: as §1
# [3] = test system: Mycobacterium tuberculosis; assay: Antimycobacterial activity against ethambutol resistant Mycobacterium tuberculosis isolate NJT210EMB-R-C3 assessed as bacterial colony formation at 37 degC after 10 to 11 days by radiometric Bactec 460TB method; type: functional
# [4] = test system: Mycobacterium tuberculosis; assay: Antimycobacterial activity against ethambutol resistant Mycobacterium tuberculosis isolate NJT210EMB-R-C2 assessed as bacterial colony formation at 37 degC after 10 to 11 days by radiometric Bactec 460TB method; type: functional
# [5] = test system: Mycobacterium tuberculosis; assay: Antimycobacterial activity against ethambutol resistant Mycobacterium tuberculosis isolate NJT210EMB-R-C1 assessed as bacterial colony formation at 37 degC after 10 to 11 days by radiometric Bactec 460TB method; type: functional
# [6] = test system: Mycobacterium tuberculosis; assay: Antimycobacterial activity against rifampin, ethambutol resistant Mycobacterium tuberculosis isolate NJT30167 expressing embB codon 306 ATG mutant at 37 degC after 3 to 4 weeks by radiometric Bactec 460TB method; type: functional
# [7] = test system: Mycobacterium tuberculosis; assay: Antimycobacterial activity against rifampin, ethambutol resistant Mycobacterium tuberculosis isolate 30167 at 37 degC after 3 to 4 weeks by radiometric Bactec 460TB method; type: functional
# [8] = test system: Mycobacterium tuberculosis; assay: Antimycobacterial activity against isoniazid, rifampin, ethambutol resistant Mycobacterium tuberculosis isolate NJT5310 expressing embB codon 306 ATG-GTG mutant at 37 degC after 3 to 4 weeks by radiometric Bactec 460TB method; type: functional
# [9] = test system: Mycobacterium tuberculosis; assay: Antimycobacterial activity against isoniazid, rifampin, ethambutol resistant Mycobacterium tuberculosis isolate NJT5310 expressing embB codon 306 ATG-CTG mutant at 37 degC after 3 to 4 weeks by radiometric Bactec 460TB method; type: functional
# [10] = test system: Mycobacterium tuberculosis; assay: Antimycobacterial activity against isoniazid, rifampin, ethambutol resistant Mycobacterium tuberculosis isolate NJT5310 expressing embB codon 306 ATG-ATC mutant at 37 degC after 3 to 4 weeks by radiometric Bactec 460TB method; type: functional
# [11] = test system: Mycobacterium tuberculosis; assay: Antimycobacterial activity against isoniazid, rifampin, ethambutol resistant Mycobacterium tuberculosis isolate NJT5310 expressing embB codon 306 ATG-ATA mutant at 37 degC after 3 to 4 weeks by radiometric Bactec 460TB method; type: functional
# [12] = test system: Mycobacterium tuberculosis; assay: Antimycobacterial activity against isoniazid, rifampin, ethambutol resistant Mycobacterium tuberculosis isolate NJT5310 expressing embB codon 306 ATG mutant at 37 degC after 3 to 4 weeks by radiometric Bactec 460TB method; type: functional
# [13] = test system: Mycobacterium tuberculosis; assay: Antimycobacterial activity against isoniazid, rifampin, ethambutol resistant Mycobacterium tuberculosis isolate 5310 at 37 degC after 3 to 4 weeks by radiometric Bactec 460TB method; type: functional
# [14] = test system: Mycobacterium tuberculosis; assay: Antimycobacterial activity against Mycobacterium tuberculosis isolate NJT210 expressing embB codon 306 CTG-ATG mutant at 37 degC after 10 to 11 days by radiometric Bactec 460TB method; type: functional
# [15] = test system: Mycobacterium tuberculosis; assay: Antimycobacterial activity against Mycobacterium tuberculosis isolate NJT210 expressing embB codon 306 CTG mutant at 37 degC after 10 to 11 days by radiometric Bactec 460TB method; type: functional
# [16] = test system: Mycobacterium tuberculosis; assay: Antimycobacterial activity against Mycobacterium tuberculosis isolate NJT210 expressing embB codon 306 ATC mutant at 37 degC after 10 to 11 days by radiometric Bactec 460TB method; type: functional
# [17] = test system: Mycobacterium tuberculosis; assay: Antimycobacterial activity against Mycobacterium tuberculosis isolate NJT210 expressing embB codon 306 ATA mutant at 37 degC after 10 to 11 days by radiometric Bactec 460TB method; type: functional
# [18] = test system: Mycobacterium tuberculosis; assay: Antimycobacterial activity against Mycobacterium tuberculosis isolate NJT210 expressing embB codon 306 CTG mutant assessed as bacterial growth rate at 0.04 ug/ml by radiometric Bactec 460TB method; type: functional, organism-based; procedure, shortened: as §1
# [19] = test system: Mycobacterium tuberculosis; assay: Antimycobacterial activity against Mycobacterium tuberculosis isolate NJT210 expressing embB codon 306 ATC-ATG mutant at 37 degC after 10 to 11 days by radiometric Bactec 460TB method; type: functional
# [20] = test system: Mycobacterium tuberculosis; assay: Antimycobacterial activity against Mycobacterium tuberculosis isolate NJT210 expressing embB codon 306 GTG mutant at 37 degC after 10 to 11 days by radiometric Bactec 460TB method; type: functional
# [21] = test system: Mycobacterium tuberculosis; assay: Antimycobacterial activity against rifampin, ethambutol resistant Mycobacterium tuberculosis isolate A2558 at 37 degC after 3 to 4 weeks by radiometric Bactec 460TB method; type: functional
# [22] = test system: Mycobacterium tuberculosis; assay: Antimycobacterial activity against rifampin, ethambutol resistant Mycobacterium tuberculosis isolate 5041 at 37 degC after 3 to 4 weeks by radiometric Bactec 460TB method; type: functional
Compound,MIC [3],MIC [4],MIC [5],MIC [6],MIC [7],MIC [8],MIC [9],MIC [10],MIC [11],MIC [12],MIC [13],MIC [14],MIC [15],MIC [16],MIC [17],Activity [18],MIC [19],MIC [20],other results
NNC(=O)c1ccncc1 [ISONIAZID],0.05 µg/mL,0.05 µg/mL,0.05 µg/mL,0.07 µg/mL,0.07 µg/mL,2.5 µg/mL,2.5 µg/mL,2.5 µg/mL,2.5 µg/mL,2.5 µg/mL,2.5 µg/mL,0.05 µg/mL,0.05 µg/mL,0.05 µg/mL,0.05 µg/mL,inactive,0.05 µg/mL,0.05 µg/mL,Activity [1]: Active; Activity [2]: inactive
CC[C@@H](CO)NCCN[C@@H](CC)CO [ETHAMBUTOL],8 µg/mL,14 µg/mL,14 µg/mL,3 µg/mL,20 µg/mL,28 µg/mL,20 µg/mL,16 µg/mL,16 µg/mL,3 µg/mL,28 µg/mL,2 µg/mL,8.5 µg/mL,7 µg/mL,7 µg/mL,–,2 µg/mL,14 µg/mL,MIC [21]: 5 µg/mL; MIC [22]: 8 µg/mL
CO[C@H]1/C=C/O[C@@]2(C)Oc3c(C)c(O)c4c(O)c(c(/C=N/N5CCN(C)CC5)c(O)c4c3C2=O)NC(=O)/C(C)=C\C=C\[C@H](C)[C@H](O)[C@@H](C)[C@@H](O)[C@@H](C)[C@H](OC(C)=O)[C@@H]1C [RIFAMPIN],0.05 µg/mL,0.05 µg/mL,0.05 µg/mL,>240 µg/mL,> 240 µg/mL,>240 µg/mL,>240 µg/mL,>240 µg/mL,>240 µg/mL,>240 µg/mL,> 240 µg/mL,0.05 µg/mL,0.05 µg/mL,0.05 µg/mL,0.05 µg/mL,inactive,0.05 µg/mL,0.05 µg/mL,–
